Our source for the MIC and Activity values is ChEMBL document CHEMBL4680134, “Structural optimization of natural product nordihydroguaretic acid to discover novel analogues as AcrB inhibitors” (Eur J Med Chem, 2020).

Series [1] concerns the target T1, Multidrug efflux pump subunit AcrB (Escherichia coli (strain K12)) (UniProt P31224).
T1 sequence (whole entry): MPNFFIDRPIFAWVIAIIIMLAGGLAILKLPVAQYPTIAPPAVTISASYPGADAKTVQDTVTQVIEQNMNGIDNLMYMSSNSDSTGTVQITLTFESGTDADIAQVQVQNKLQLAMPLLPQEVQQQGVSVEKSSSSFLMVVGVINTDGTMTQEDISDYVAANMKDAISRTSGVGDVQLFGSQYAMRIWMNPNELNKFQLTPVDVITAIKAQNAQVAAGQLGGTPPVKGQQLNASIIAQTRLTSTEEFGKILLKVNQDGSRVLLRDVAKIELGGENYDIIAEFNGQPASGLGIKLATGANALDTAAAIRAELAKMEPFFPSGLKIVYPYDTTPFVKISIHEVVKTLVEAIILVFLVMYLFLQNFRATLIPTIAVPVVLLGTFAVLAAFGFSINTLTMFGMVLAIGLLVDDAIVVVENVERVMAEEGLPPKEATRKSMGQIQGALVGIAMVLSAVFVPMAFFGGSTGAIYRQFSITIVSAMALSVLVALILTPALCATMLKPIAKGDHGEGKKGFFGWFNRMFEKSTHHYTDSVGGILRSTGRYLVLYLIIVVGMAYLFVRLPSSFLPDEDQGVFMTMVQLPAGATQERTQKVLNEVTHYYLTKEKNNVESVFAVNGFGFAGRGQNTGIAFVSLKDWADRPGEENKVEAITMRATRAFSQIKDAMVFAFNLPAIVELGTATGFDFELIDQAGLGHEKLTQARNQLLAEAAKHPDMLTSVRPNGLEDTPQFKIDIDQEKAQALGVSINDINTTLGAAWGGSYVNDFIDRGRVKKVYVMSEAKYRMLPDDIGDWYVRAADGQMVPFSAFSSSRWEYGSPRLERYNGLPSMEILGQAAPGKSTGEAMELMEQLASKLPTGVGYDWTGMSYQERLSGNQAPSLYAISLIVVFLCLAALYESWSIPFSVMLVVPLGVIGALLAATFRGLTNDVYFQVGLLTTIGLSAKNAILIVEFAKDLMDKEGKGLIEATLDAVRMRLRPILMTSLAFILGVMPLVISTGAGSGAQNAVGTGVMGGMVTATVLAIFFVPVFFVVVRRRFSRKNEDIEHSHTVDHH
Put plainly: Inhibition of AcrB in Escherichia coli BW25113 assessed as potentiation of levofloxacin induced antibacterial activity by measuring levofloxacin MIC at 16 ug/ml measured after 18 hrs by checkerboard titration method (reference value: 0.06 ug/ml). The settings on record: dose 16.0 µg/ml.

Series [2] concerns the target T1, Multidrug efflux pump subunit AcrB (Escherichia coli (strain K12)). The series is described as follows: Inhibition of AcrB in Escherichia coli BW25113 assessed as potentiation of rifampicin induced antibacterial activity by measuring rifampicin MIC at 16 ug/ml measured after 18 hrs by checkerboard titration method (reference value: 16 ug/ml). The settings on record: dose 16.0 µg/ml.

The target is the same in series [3]. The series is described as follows: Inhibition of AcrB in Escherichia coli BW25113 assessed as potentiation of tetraphenylphosphonium induced antibacterial activity by measuring tetraphenylphosphonium MIC at 16 ug/ml measured after 18 hrs by checkerboard titration method (reference value: 1024 ug/ml). The settings on record: dose 16.0 µg/ml.
Series [4] has the same target. The series is described as follows: Inhibition of AcrB in Escherichia coli BW25113 assessed as potentiation of levofloxacin induced antibacterial activity by measuring levofloxacin MIC at 256 ug/ml measured after 18 hrs by checkerboard titration method (reference value: 0.06 ug/ml). To be noted: dose 256.0 µg/ml.
The target is the same in series [5]. Put plainly: Inhibition of AcrB in Escherichia coli BW25113 assessed as potentiation of rifampicin induced antibacterial activity by measuring rifampicin MIC at 256 ug/ml measured after 18 hrs by checkerboard titration method (reference value: 16 ug/ml). To be noted: dose 256.0 µg/ml.
Series [6] has the same target. The series is described as follows: Inhibition of AcrB in Escherichia coli BW25113 assessed as potentiation of erythromycin induced antibacterial activity by measuring erythromycin MIC at 256 ug/ml measured after 18 hrs by checkerboard titration method (reference value: 64 ug/ml). To be noted: dose 256.0 µg/ml.
The target is the same in series [7]. The series is described as follows: Inhibition of AcrB in Escherichia coli BW25113 assessed as potentiation of chloramphenicol induced antibacterial activity by measuring chloramphenicol MIC at 16 ug/ml measured after 18 hrs by checkerboard titration method (reference value: 8 ug/ml). To be noted: dose 16.0 µg/ml.
Series [8] has the same target. The series is described as follows: Inhibition of AcrB in Escherichia coli BW25113 assessed as potentiation of erythromycin induced antibacterial activity by measuring erythromycin MIC at 128 ug/ml measured after 18 hrs by checkerboard titration method (reference value: 64 ug/ml). The settings on record: dose 128.0 µg/ml.
The target is the same in series [9]. Put plainly: Inhibition of AcrB in Escherichia coli BW25113 assessed as potentiation of chloramphenicol induced antibacterial activity by measuring chloramphenicol MIC at 256 ug/ml measured after 18 hrs by checkerboard titration method (reference value: 8 ug/ml). To be noted: dose 256.0 µg/ml.
A further series concerns Cell membrane. The series is described as follows: Induction of outer membrane permeabilization in wild type Escherichia coli BW25113 assessed as increase in nitrocefin hydrolysis at 128 ug/ml by spectrophotometry analysis. To be noted: dose 128 µg/ml. Summed up:
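Outer-membrane permeability: intact E. coli treated with 10 µM CCCP to block nitrocefin efflux, then exposed to compound. Nitrocefin hydrolysis by periplasmic β-lactamase followed as increasing absorbance at 490 nm over time. Polymyxin B as permeabilizer control, untreated cells as baseline. Duplicate experiments on different days.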

Series [10] deals with T1, Multidrug efflux pump subunit AcrB (Escherichia coli (strain K12)). Put plainly: Inhibition of AcrB in Escherichia coli BW25113 assessed as potentiation of chloramphenicol induced antibacterial activity by measuring chloramphenicol MIC at 8 ug/ml measured after 18 hrs by checkerboard titration method (reference value: 8 ug/ml). To be noted: dose 8.0 µg/ml.
Series [11] shares this target. Put plainly: Inhibition of AcrB in Escherichia coli BW25113 assessed as potentiation of levofloxacin induced antibacterial activity by measuring levofloxacin MIC at 8 ug/ml measured after 18 hrs by checkerboard titration method (reference value: 0.06 ug/ml). The settings on record: dose 8.0 µg/ml.
For series [12] the target is unchanged. The series is described as follows: Inhibition of AcrB in Escherichia coli BW25113 assessed as potentiation of rifampicin induced antibacterial activity by measuring rifampicin MIC at 8 ug/ml measured after 18 hrs by checkerboard titration method (reference value: 16 ug/ml). The settings on record: dose 8.0 µg/ml.
Series [13] shares this target. The series is described as follows: Inhibition of AcrB in Escherichia coli BW25113 assessed as potentiation of tetraphenylphosphonium induced antibacterial activity by measuring tetraphenylphosphonium MIC at 8 ug/ml measured after 18 hrs by checkerboard titration method (reference value: 1024 ug/ml). To be noted: dose 8.0 µg/ml.
For series [14] the target is unchanged. Put plainly: Inhibition of AcrB in Escherichia coli BW25113 assessed as potentiation of erythromycin induced antibacterial activity by measuring erythromycin MIC at 8 ug/ml measured after 18 hrs by checkerboard titration method (reference value: 64 ug/ml). The settings on record: dose 8.0 µg/ml.

As for `Oc1ccc(CCCCc2ccc(O)c(O)c2)cc1O`, the MIC in series [1] came to 0.06 µg/mL; in series [2] it was 16 µg/mL; in series [3], 1020 µg/mL; in series [4], 0.06 µg/mL; in series [5], 16 µg/mL; in series [6] it was 32 µg/mL. In addition, the MIC came out at 8 µg/mL in series [7], 32 µg/mL in series [8] and 4 µg/mL in [9].
On to `Oc1ccc(CCCCc2cc(O)c(O)c(O)c2)cc1O`, for which the MIC stood at 0.06 µg/mL in series [1]; 16 µg/mL in [2]; 512 µg/mL in series [3]; 0.06 µg/mL in series [4]; 16 µg/mL in [5]; 32 µg/mL in [6]. The MIC in series [7] stood at 8 µg/mL; in series [8], 32 µg/mL; in series [9], 1 µg/mL.
`Oc1ccc(CCCCc2ccccc2O)cc1O`: the MIC in series [1] came to 0.06 µg/mL; in series [2], 16 µg/mL; in series [3], 512 µg/mL; in series [4], 0.06 µg/mL; in [5], 16 µg/mL; in series [6], 32 µg/mL. The results for the MIC in series [7], in series [8] and in [9] were 8 µg/mL, 64 µg/mL and 4 µg/mL, respectively. Further, the Activity result in the series with Cell membrane was “Non-Toxic”.
For the compound `Oc1ccc(CCCCc2ccc(Br)cc2)cc1O`, the MIC in series [1] was found to be 0.06 µg/mL; in [2], 16 µg/mL; in [3], 1020 µg/mL; in series [4], 0.06 µg/mL; in [5], 16 µg/mL; in [6] it was 64 µg/mL. The MIC in series [7] amounted to 8 µg/mL; in series [8] it was 64 µg/mL; in series [9], 8 µg/mL. Moreover, in the series on Cell membrane, the Activity result was “Toxic”.
Turning to `C[C@H](Cc1ccc(O)c(O)c1)[C@@H](C)Cc1ccc(O)c(O)c1` [MASOPROCOL], the MIC is 0.03 µg/mL in series [4]; 16 µg/mL in [5]; 32 µg/mL in [6]; 64 µg/mL in series [8]; 2 µg/mL in series [9].
Regarding `O=C(NCCc1ccc(O)c(O)c1)c1ccccc1O`, the MIC in [10] amounted to 8 µg/mL; in series [11], 0.06 µg/mL; in series [1], 0.06 µg/mL; in series [2], 16 µg/mL; in [3] it was 1020 µg/mL; in [12], 16 µg/mL. Also, the MIC was found to be 1020 µg/mL in [13], 8 µg/mL in [7], 64 µg/mL in series [8] and 64 µg/mL in [14].
In the case of `Oc1ccc(CCCCCc2ccc(O)c(O)c2)cc1O`, the MIC is 0.06 µg/mL in [1]; 16 µg/mL in [2]; 1020 µg/mL in series [3]; 0.06 µg/mL in series [4]; 16 µg/mL in series [5]; 64 µg/mL in series [6]. The MIC in series [7] turned out to be 8 µg/mL; in series [8], 64 µg/mL; in series [9], 8 µg/mL. In the series on Cell membrane, the Activity entry is “Non-Toxic”.
As for `Oc1ccc(CCCCc2ccc(Cl)cc2)cc1O`, the MIC stood at 0.06 µg/mL in series [1]; 16 µg/mL in series [2]; 1020 µg/mL in series [3]; 0.06 µg/mL in series [4]; 16 µg/mL in series [5]; 64 µg/mL in [6]. Moreover, the MIC in series [7] turned out to be 16 µg/mL; in series [8], 64 µg/mL; in series [9], 16 µg/mL. Moreover, the Activity result in the series with Cell membrane is recorded as “Toxic”.
`O=C(NCCc1ccc(O)c(O)c1)c1ccc(Br)cc1`: the MIC came to 8 µg/mL in series [10]; 0.06 µg/mL in series [11]; 0.06 µg/mL in series [1]; 16 µg/mL in series [2]; 1020 µg/mL in series [3]; 16 µg/mL in series [12]. In addition, the MIC in series [13] was determined as 1020 µg/mL; in series [7], 8 µg/mL; in series [8], 32 µg/mL; in [14], 64 µg/mL.
For the compound `O=C(NCCc1ccc(O)c(O)c1)c1ccc(C(F)(F)F)cc1`, the MIC in series [10] is 8 µg/mL; in series [11], 0.06 µg/mL; in [1], 0.06 µg/mL; in series [2], 16 µg/mL; in series [3] it was 1020 µg/mL; in series [12], 16 µg/mL. Moreover, the MIC stood at 1020 µg/mL in series [13], 8 µg/mL in series [7], 64 µg/mL in [8] and 64 µg/mL in series [14].
`Oc1ccc(CCCCc2cc3cccc4ccc5cccc2c5c43)cc1O`: the MIC in [1] is 0.06 µg/mL; in series [2], 16 µg/mL; in series [3] it was 512 µg/mL; in series [4], 0.06 µg/mL; in series [5], 16 µg/mL; in series [6], 32 µg/mL. The values for the MIC in [7], in series [8] and in [9] were 8 µg/mL, 32 µg/mL and 4 µg/mL, respectively. Also, the Activity entry in the series on Cell membrane is given as “Non-Toxic”.
`Oc1ccc(CCCCCCCc2ccc(O)c(O)c2)cc1O`: the MIC was 0.06 µg/mL in series [1]; 16 µg/mL in series [2]; 1020 µg/mL in series [3]; 0.06 µg/mL in [4]; 16 µg/mL in series [5]; 64 µg/mL in [6]. The MIC in [7] was determined as 8 µg/mL; in series [8], 64 µg/mL; in [9], 8 µg/mL. The Activity result in the series with Cell membrane was “Non-Toxic”.
For `Oc1ccc(CCCCCCc2ccc(O)c(O)c2)cc1O`, the MIC turned out to be 0.06 µg/mL in [1]; 16 µg/mL in [2]; 0.06 µg/mL in series [4]; 16 µg/mL in [5]; 64 µg/mL in series [6]; 8 µg/mL in series [7]. In addition, the results for the MIC in [8] and in series [9] were 64 µg/mL and 8 µg/mL, respectively. The Activity entry in the series with Cell membrane is listed as “Non-Toxic”.
On to `Oc1ccc(CCCc2ccc(O)c(O)c2)cc1O`, for which the MIC was 0.06 µg/mL in [1]; 16 µg/mL in [2]; 1020 µg/mL in series [3]; 0.06 µg/mL in [4]; 16 µg/mL in series [5]; 32 µg/mL in series [6]. In addition, the MIC in series [7] was found to be 8 µg/mL; in [8], 32 µg/mL; in series [9], 8 µg/mL.
